Measured values published in ChEMBL document CHEMBL1125186, “GABA-uptake inhibitors: construction of a general pharmacophore model and successful prediction of a new representative” (J Med Chem, 1991).
One block for each compound: values may come before it.

Columns and labels:
Rattus norvegicus = species on record: Rattus norvegicus; assay: Concentration required for 50% inhibition of GABA uptake in rat brain; type: functional
Summary of the method: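 Rat corpus striatum synaptosomes from a 0.32 M sucrose homogenate: 1000g spin, then 20000g pellet, both at 4 °C. Synaptosomes (1 mg protein) incubated 2 min at 37 °C in pH 7.4 Krebs-Ringer phosphate with 0.15 M NaCl, [3H]GABA (25–40 Ci/mmol) and test compound up to 10⁻⁴ M. Stopped by dilution with NaCl-free medium, centrifuged; pellet radioactivity counted. IC50 derived from the concentration range.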

[1] = Partition coefficient (logP) (cyclohexane); type: physicochemical; conditions: cyclohexane/phosphate buffer pH 7.4
Summary of the method: (§1)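 Conventional shake-flask partitioning at room temperature, 1-octanol or cyclohexane against 0.15 M phosphate buffer pH 7.4. Compound in the aqueous phase quantified spectrophotometrically. Means of at least two determinations.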

[2] = Delta logPoct-cyc; type: ADME; conditions: octanol/water
Summary of the method: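 ΔP taken as log Poct minus log Pcyc. Both come from shake-flask partitioning at room temperature against 0.15 M phosphate buffer pH 7.4, with the aqueous phase read spectrophotometrically.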

[3] = I/U is the ratio of zwitterionic (I) to that of unionized […]; type: ADME
Summary of the method: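 Ratio of zwitterionic (I) to un-ionized (U) species calculated by the Wegscheider method.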

[4] = Partition coefficient (logP); type: physicochemical; conditions: octanol/water; summary of the method: as §1
[5] = Dissociation constant was measured as pKa1 by potentiometric titrations
[6] = Dissociation constant was measured by potentiometric titrations; type: physicochemical
Summary of the method: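 pKa determined by potentiometric titration; values are means of at least two determinations.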

[7] = Concentration required for 50% inhibition of GABA uptake in rat brain

IC50 (Rattus norvegicus): 40 µM
Compound: CC1CC=C(C(=O)O)CN1 (configuration not stated)

logP [1]: -2
delta logP [2]: 2.71
Ratio [3]: 7000
logP [4]: 0.71
pKa [5]: 3.79
pKa2 [6]: 9.25
IC50 (Rattus norvegicus): 0.1 µM
Compound: Cl.O=C(O)C1=CCC(CCC(c2ccccc2)c2ccccc2)NC1 (configuration not stated)

IC50 (Rattus norvegicus): > 100 µM
Compound: CCCC1CC=C(C(=O)OCC)CN1 (configuration not stated)

IC50 (Rattus norvegicus): > 100 µM
Compound: CCCC1CC=C(C(=O)O)CN1 (configuration not stated)

IC50 (Rattus norvegicus): 100 µM
Compound: O=C(O)C1=CCC(CCc2ccccc2)NC1 (configuration not stated)

IC50 (Rattus norvegicus): > 100 µM
Compound: CCOC(=O)C1=CCC(CC)NC1 (configuration not stated)

IC50 (Rattus norvegicus): > 100 µM
Compound: O=C(O)C1=CCC(CCCCc2ccccc2)NC1 (configuration not stated)

IC50 (Rattus norvegicus): > 100 µM
Compound: CCC1CC=C(C(=O)O)CN1 (configuration not stated)

IC50 (Rattus norvegicus): 37 µM
Compound: CCOC(=O)C1=CCC(CCC(c2ccccc2)c2ccccc2)NC1 (configuration not stated)

IC50 (Rattus norvegicus): > 100 µM
Compound: CN1CC(C(=O)O)=CCC1CCCCc1ccccc1 (configuration not stated)

logP [1]: -0.43
delta logP [2]: 1.43
Ratio [3]: 6000
logP [4]: 0.99
pKa2 [6]: 9.23
Compound: O=C(O)C1CCCN(CCC=C(c2ccccc2)c2ccccc2)C1 (configuration not stated)
pKa [7]: 3.57
